In brackets after ≈: the same amount, converted by molar mass. Blank lines part the entries; values can stand above or below the compound they belong to. Activity calls are given as the source filed them. No cut-off for these calls is given here.
Assays:
[1] = AUC in rat at 10 mg/kg, po; assay type: ADME, organism-based; design: dose 10 mg/kg, route oral; details: plasma
Method in brief: (§1)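 Oral dose of 10 mg/kg given as a suspension in aqueous 0.5% CMC/0.25% Tween 80. Plasma AUC, Cmax and Tmax were taken from the oral arm. Bioavailability was derived against the intravenous arm in the same species.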

[2] = biological target: c-Jun N-terminal kinase, JNK (Homo sapiens, UniProt P45983+P53779+P45984); assay: Inhibition of JNK-mediated GST tagged c-Jun phosphorylation in human Jurkat T cells compound treated for 30 mins prior anisomycin stimulation measured after 40 mins by fluorescence spectrophotometry; assay type: cell-based
[3] = biological target: Mitogen-activated protein kinase 14 (Homo sapiens, UniProt Q16539); assay: Inhibition of p38alpha using myelin basic protein as substrate preincubated for 15 mins prior ATP addition measured after 60 mins by scintillation counting
[4] = biological target: Mitogen-activated protein kinase 8 (Homo sapiens, UniProt P45983); assay: Inhibition of hexa-His-tagged JNK1 expressed in baculoviral system using GST-tagged c-Jun as substrate preincubated for 15 mins prior ATP addition measured after 60 mins by scintillation counting
[5] = Oral bioavailability in rat; assay type: ADME, organism-based; details: in vivo
[6] = Clearance in rat at 2 mg/kg, iv; assay type: ADME, organism-based; design: dose 2 mg/kg, route intravenous; details: in vivo
Method in brief: (§2)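 Rats dosed intravenously at 2 mg/kg in a solution of 5% DMA and 30% PEG 400.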

[7] = Tmax in cynomolgus monkey at 10 mg/kg, po; assay type: ADME, organism-based, Macaca fascicularis; design: dose 10 mg/kg, route oral; details: in vivo; method in brief: as §1
[8] = Solubility in simulated intestinal fluid; assay type: physicochemical
Cytochrome P450 2D6 = Cytochrome P450 2D6 (Homo sapiens, UniProt P10635); assay: Inhibition of CYP2D6; assay type: ADME
Mus musculus [9] = assay: Antifibrotic activity in bleomycin-induced C57B1/6 mouse model assessed as reduction in lung fibrosis score compound po bid administered 2 hrs prior bleomycin induction for 13 days; assay type: functional, organism-based
Method in brief: (§3)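 Mice received oral doses prophylactically at 25, 50, 100 and 150 mg/kg before bleomycin instillation, then twice daily for 13 days. White blood cells, monocytes and lymphocytes were counted in bronchoalveolar lavage, and lung fibrosis was scored, each against a vehicle control.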

Rattus norvegicus [10] = assay: Toxicity in rat assessed as adverse effects at 90 mg/kg, po qd for 4 days; assay type: organism-based; design: dose 90 mg/kg, route oral; details: in vivo, 96 h
Method in brief: (§4)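 Male rats dosed once daily for 4 days by oral gavage with suspensions in aqueous CMC at 30, 90 and 300 mg/kg. Adverse observations were recorded and histology examined.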

[11] = Oral bioavailability in cynomolgus monkey at 10 mg/kg; assay type: ADME, organism-based, Macaca fascicularis; details: in vivo; method in brief: as §1
[12] = AUC in cynomolgus monkey at 10 mg/kg, po; assay type: ADME, organism-based, Macaca fascicularis; design: dose 10 mg/kg, route oral; details: plasma; method in brief: as §1
[13] = Volume of distribution at steady state in dog at 1 mg/kg, iv; assay type: ADME, organism-based, Canis lupus familiaris; design: dose 1 mg/kg, route intravenous; details: in vivo, read-out: Vdss
Rattus norvegicus [14] = assay: Antiinflammatory activity in CD rat assessed as inhibition of LPS-stimulated TNFalpha production at 30 mg/kg, po administered 1 hr prior LPS challenge measured after 90 mins by ELISA; assay type: functional
Method in brief: (§5)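 Acute PK-PD model in rats: compound given by oral gavage at 10 or 30 mg/kg, then lipopolysaccharide injected, and plasma TNF-alpha release measured.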

Rattus norvegicus [15] = assay: Toxicity in rat assessed as histological changes at 90 mg/kg, po qd for 4 days; assay type: organism-based; design: dose 90 mg/kg, route oral; details: in vivo, 96 h; method in brief: as §4
[16] = Clearance in cynomolgus monkey at 1 mg/kg, iv; assay type: ADME, organism-based, Macaca fascicularis; design: dose 1 mg/kg, route intravenous; details: in vivo
Method in brief: (§6)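 Intravenous dose of 1 mg/kg given to monkeys in a solution of 5% DMA and 95% isotonic citrate buffer (50 mM, pH 5.0).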

Mus musculus [17] = assay: Antifibrotic activity in bleomycin-induced C57B1/6 mouse model assessed as inhibition of white blood cells in bronchoalveolar lavage at 25 to 150 mg/kg, po bid administered 2 hrs prior bleomycin induction for 13 days; assay type: functional, organism-based; details: Lung; method in brief: as §3
Cytochrome P450 3A4 = Cytochrome P450 3A4 (Homo sapiens, UniProt P08684); assay: Inhibition of CYP3A4; assay type: ADME
Canis familiaris [18] = assay: AUC in dog at 10 mg/kg, po; assay type: ADME, organism-based, Canis lupus familiaris, Plasma; design: dose 10 mg/kg, route oral; details: in vivo; method in brief: as §1
[19] = Volume of distribution at steady state in cynomolgus monkey at 1 mg/kg, iv; assay type: ADME, organism-based, Macaca fascicularis; design: dose 1 mg/kg, route intravenous; details: in vivo, read-out: Vdss; method in brief: as §6
[20] = Mean residence time in dog at 1 mg/kg, iv; assay type: ADME, organism-based, Canis lupus familiaris; design: dose 1 mg/kg, route intravenous; details: in vivo
Canis familiaris [21] = assay: Oral bioavailability in dog at 10 mg/kg; assay type: ADME, organism-based, Canis lupus familiaris; details: in vivo; method in brief: as §1
[22] = biological target: Mitogen-activated protein kinase 3 (Homo sapiens, UniProt P27361); assay: Inhibition of ERK1
[23] = Clearance in dog at 1 mg/kg, iv; assay type: ADME, organism-based, Canis lupus familiaris; design: dose 1 mg/kg, route intravenous; details: in vivo
[24] = Lipophilicity, log D of the compound; assay type: physicochemical; details: octanol/water
[25] = Tmax in rat at 10 mg/kg, po; assay type: ADME, organism-based; design: dose 10 mg/kg, route oral; details: in vivo; method in brief: as §1
[26] = Dissociation constant, pKa of the compound; assay type: physicochemical
Mus musculus [27] = assay: Antifibrotic activity in bleomycin-induced C57B1/6 mouse model assessed as inhibition of monocytes in bronchoalveolar lavage at 25 to 150 mg/kg, po bid administered 2 hrs prior bleomycin induction for 13 days; assay type: functional, organism-based; details: Lung; method in brief: as §3
[28] = Tmax in dog at 10 mg/kg, po; assay type: ADME, organism-based, Canis lupus familiaris; design: dose 10 mg/kg, route oral; details: in vivo; method in brief: as §1
[29] = Cmax in cynomolgus monkey at 10 mg/kg, po; assay type: ADME, organism-based, Macaca fascicularis; design: dose 10 mg/kg, route oral; details: in vivo; method in brief: as §1
[30] = Oral bioavailability in rat at 10 mg/kg; assay type: ADME, organism-based; details: in vivo; method in brief: as §1
Mus musculus [31] = assay: Antifibrotic activity in bleomycin-induced C57B1/6 mouse model assessed as reduction in lung fibrosis score at 25 to 150 mg/kg, po bid administered 2 hrs prior bleomycin induction for 13 days; assay type: functional; design: scale not given: the % may be the effect or the level left; details: dose mg/kg 25-150; method in brief: as §3
[32] = AUC in cynomolgus monkey at 1 mg/kg, iv; assay type: ADME, organism-based, Macaca fascicularis; design: dose 1 mg/kg, route intravenous; details: plasma; method in brief: as §6
[33] = Mean residence time in cynomolgus monkey at 1 mg/kg, iv; assay type: ADME, organism-based, Macaca fascicularis; design: dose 1 mg/kg, route intravenous; details: in vivo; method in brief: as §6
Mus musculus [34] = assay: Antifibrotic activity in bleomycin-induced C57B1/6 mouse model assessed as inhibition of lymphocytes in bronchoalveolar lavage at 25 to 150 mg/kg, po bid administered 2 hrs prior bleomycin induction for 13 days; assay type: functional, organism-based; details: Lung; method in brief: as §3
Salmonella typhimurium = assay: Mutagenic activity in Salmonella Typhimurium by Ames test; assay type: toxicity, organism-based; details: salmonella enterica subsp. enterica serovar typhimurium
[35] = AUC in rat at 2 mg/kg, iv; assay type: ADME, organism-based; design: dose 2 mg/kg, route intravenous; details: plasma; method in brief: as §2
Canis familiaris [36] = assay: AUC in dog at 1 mg/kg, iv; assay type: ADME, organism-based, Canis lupus familiaris, Plasma; design: dose 1 mg/kg, route intravenous; details: in vivo
Rattus norvegicus [37] = assay: Antiinflammatory activity in CD rat assessed as inhibition of LPS-stimulated TNFalpha production at 10 mg/kg, po administered 1 hr prior LPS challenge measured after 90 mins by ELISA; assay type: functional; method in brief: as §5
[38] = Cmax in rat at 10 mg/kg, po; assay type: ADME, organism-based; design: dose 10 mg/kg, route oral; details: in vivo; method in brief: as §1
[39] = Mean residence time in rat at 2 mg/kg, iv; assay type: ADME, organism-based; design: dose 2 mg/kg, route intravenous; details: in vivo; method in brief: as §2
[40] = Volume of distribution at steady state in rat at 2 mg/kg, iv; assay type: ADME, organism-based; design: dose 2 mg/kg, route intravenous; details: in vivo, read-out: Vdss; method in brief: as §2
[41] = Cmax in dog at 10 mg/kg, po; assay type: ADME, organism-based, Canis lupus familiaris; design: dose 10 mg/kg, route oral; details: in vivo; method in brief: as §1
[42] = AUC in po dosed rat; assay type: ADME, organism-based; details: plasma

Chain of Mitogen-activated protein kinase 14 (Q16539 whole entry): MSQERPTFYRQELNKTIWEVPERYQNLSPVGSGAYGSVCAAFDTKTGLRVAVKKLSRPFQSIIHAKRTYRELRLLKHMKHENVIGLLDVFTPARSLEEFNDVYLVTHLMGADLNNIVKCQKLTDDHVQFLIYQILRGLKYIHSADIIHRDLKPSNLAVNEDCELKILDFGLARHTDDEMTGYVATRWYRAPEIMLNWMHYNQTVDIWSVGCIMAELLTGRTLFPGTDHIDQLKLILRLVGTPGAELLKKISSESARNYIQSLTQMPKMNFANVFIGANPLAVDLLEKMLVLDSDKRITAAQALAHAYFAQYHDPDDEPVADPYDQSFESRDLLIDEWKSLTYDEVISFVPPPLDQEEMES
Chain of Mitogen-activated protein kinase 8 (P45983 whole entry): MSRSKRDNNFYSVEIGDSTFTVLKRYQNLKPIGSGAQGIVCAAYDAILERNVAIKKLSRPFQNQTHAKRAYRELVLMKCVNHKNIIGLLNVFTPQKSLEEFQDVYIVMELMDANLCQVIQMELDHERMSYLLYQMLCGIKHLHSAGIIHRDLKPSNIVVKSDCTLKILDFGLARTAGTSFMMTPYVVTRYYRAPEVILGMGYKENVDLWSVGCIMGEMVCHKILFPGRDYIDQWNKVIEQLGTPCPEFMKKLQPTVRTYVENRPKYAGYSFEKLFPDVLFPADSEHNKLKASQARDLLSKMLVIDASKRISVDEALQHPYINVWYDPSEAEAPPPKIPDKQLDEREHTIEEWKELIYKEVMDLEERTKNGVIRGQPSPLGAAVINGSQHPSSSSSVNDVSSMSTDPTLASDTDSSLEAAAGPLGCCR
Chain of Mitogen-activated protein kinase 3 (P27361 whole entry): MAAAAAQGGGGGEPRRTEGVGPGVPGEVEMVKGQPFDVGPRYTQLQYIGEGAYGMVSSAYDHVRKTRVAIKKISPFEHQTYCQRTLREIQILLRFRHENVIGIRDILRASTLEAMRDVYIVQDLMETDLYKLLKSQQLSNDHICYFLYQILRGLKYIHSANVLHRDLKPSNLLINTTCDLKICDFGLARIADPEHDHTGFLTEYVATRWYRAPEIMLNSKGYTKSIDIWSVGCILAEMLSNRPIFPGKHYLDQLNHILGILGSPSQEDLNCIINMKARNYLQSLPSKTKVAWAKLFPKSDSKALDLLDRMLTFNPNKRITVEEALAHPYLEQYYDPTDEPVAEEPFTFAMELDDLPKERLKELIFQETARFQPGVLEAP
Chain of Cytochrome P450 3A4 (P08684 whole entry): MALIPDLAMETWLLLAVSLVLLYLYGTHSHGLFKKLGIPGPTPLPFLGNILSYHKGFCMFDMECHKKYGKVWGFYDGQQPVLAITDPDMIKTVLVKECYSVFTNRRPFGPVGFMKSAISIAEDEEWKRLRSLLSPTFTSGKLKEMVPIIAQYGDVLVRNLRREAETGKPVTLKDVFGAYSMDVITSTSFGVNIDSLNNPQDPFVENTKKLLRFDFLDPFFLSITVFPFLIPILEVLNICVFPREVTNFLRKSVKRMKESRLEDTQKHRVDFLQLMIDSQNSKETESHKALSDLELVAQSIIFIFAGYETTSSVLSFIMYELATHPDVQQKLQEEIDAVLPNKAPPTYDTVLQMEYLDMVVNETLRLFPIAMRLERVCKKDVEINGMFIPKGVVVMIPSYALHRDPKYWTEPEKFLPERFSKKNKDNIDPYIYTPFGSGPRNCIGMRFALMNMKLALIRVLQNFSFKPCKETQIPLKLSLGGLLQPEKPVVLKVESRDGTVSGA
Chain of Cytochrome P450 2D6 (P10635 whole entry): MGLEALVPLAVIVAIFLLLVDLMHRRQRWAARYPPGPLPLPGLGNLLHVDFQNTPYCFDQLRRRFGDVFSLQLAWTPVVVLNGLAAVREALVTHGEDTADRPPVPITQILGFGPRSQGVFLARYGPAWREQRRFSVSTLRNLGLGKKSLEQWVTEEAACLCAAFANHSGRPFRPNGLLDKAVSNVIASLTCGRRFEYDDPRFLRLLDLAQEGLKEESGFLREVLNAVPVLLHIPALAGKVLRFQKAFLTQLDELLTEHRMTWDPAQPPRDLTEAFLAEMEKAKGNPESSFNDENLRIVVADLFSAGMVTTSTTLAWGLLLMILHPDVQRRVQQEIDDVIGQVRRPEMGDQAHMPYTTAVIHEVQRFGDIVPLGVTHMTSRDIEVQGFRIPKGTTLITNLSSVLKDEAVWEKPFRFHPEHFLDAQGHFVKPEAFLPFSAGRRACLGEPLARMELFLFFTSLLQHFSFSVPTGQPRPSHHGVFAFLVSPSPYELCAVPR

AUC [1]: 12 µM·h
IC50 [2]: 860 nM
IC50 [3]: 2700 nM
IC50 [4]: 390 nM
bioavailability [5]: 70%
clearance [6]: 21 mL/min/kg
SMILES: O[C@H]1CC[C@H](Nc2ncc3nc(Nc4ccc(F)cc4F)n(C4CCOCC4)c3n2)CC1

IC50 [3]: 860 nM
IC50 [4]: 880 nM
SMILES: CS(=O)(=O)N[C@H]1CC[C@H](Nc2ncc3nc(Nc4ccc(F)cc4F)n(C4CCOCC4)c3n2)CC1

IC50 [2]: 1600 nM
IC50 [3]: > 3000 nM
IC50 [4]: 540 nM
SMILES: CCO[C@H]1CC[C@H](Nc2ncc3nc(Nc4ccc(F)cc4F)n(C4CCOCC4)c3n2)CC1

AUC [1]: 2.7 µM·h
IC50 [2]: 440 nM
IC50 [3]: 560 nM
IC50 [4]: 120 nM
bioavailability [5]: 68%
clearance [6]: 59 mL/min/kg
SMILES: O[C@H]1CC[C@H](Nc2ncc3nc(Nc4ccc(F)cc4F)n(C4CCCC4)c3n2)CC1

Tmax [7]: 1.3 h
AUC [1]: 3.1 µM·h
solubility [8]: 780 µg/mL (≈ 1740 µM)
inhibition (INH) (Cytochrome P450 2D6): Not Active
bioavailability [11]: 77%
AUC [12]: 100 µM·h
Vd [13]: 1.5 L/kg
clearance [16]: 2.9 mL/min/kg
inhibition (INH) (Cytochrome P450 3A4): Not Active
IC50 [3]: 3400 nM
AUC (Canis familiaris [18]): 86 µM·h
Vd [19]: 1.6 L/kg
MRT [20]: 7.3 h
F (Canis familiaris [21]): 27%
IC50 [22]: 480 nM
clearance [23]: 3.4 mL/min/kg
bioavailability [5]: 30%
logD [24]: 1.93
Tmax [25]: 1.5 h
pKa [26]: 5.47
Tmax [28]: 2.5 h
Cmax [29]: 11 µM
bioavailability [30]: 30%
AUC [32]: 13 µM·h
clearance [6]: 39 mL/min/kg
MRT [33]: 10 h
AUC [35]: 1.9 µM·h
AUC (Canis familiaris [36]): 11 µM·h
Cmax [38]: 0.7 µM
MRT [39]: 0.7 h
Vd [40]: 1.7 L/kg
Cmax [41]: 7.2 µM
SMILES: O[C@H]1CC[C@H](Nc2ncc3nc(Nc4c(F)cc(F)cc4F)n([C@H]4CCOC4)c3n2)CC1 [TANZISERTIB]
Activity (Mus musculus [9]): Dose-dependent effect
Activity (Rattus norvegicus [10]): Non-toxic
inhibition in vivo at 30 mg/kg (Rattus norvegicus [14]): 77%
Activity (Rattus norvegicus [15]): Non-toxic
inhibition (Mus musculus [17]): Active
inhibition (Mus musculus [27]): Active
Activity (Mus musculus [31]): 18%
inhibition (Mus musculus [34]): Active
Activity (Salmonella typhimurium): Non-toxic
inhibition in vivo at 10 mg/kg (Rattus norvegicus [37]): 23%

IC50 [3]: 230 nM
IC50 [4]: 900 nM
SMILES: Fc1ccc(Nc2nc3cnc(C4CCOCC4)nc3n2C2CCCC2)c(F)c1

IC50 [2]: 200 nM
AUC [42]: 5 µM·h
IC50 [3]: 160 nM
IC50 [4]: 120 nM
bioavailability [5]: 32%
clearance [6]: 25 mL/min/kg
SMILES: CC(C)Nc1ncc2nc(Nc3c(F)cc(F)cc3F)n([C@H]3CC[C@@H](C(N)=O)CC3)c2n1
inhibition in vivo at 30 mg/kg (Rattus norvegicus [14]): 96%

IC50 [2]: 1800 nM
IC50 [3]: 290 nM
IC50 [4]: 170 nM
SMILES: CC(C)(O)[C@H]1CC[C@H](Nc2ncc3nc(Nc4ccc(F)cc4F)n(C4CCCC4)c3n2)CC1

Reference: ChEMBL document CHEMBL1949521, “Discovery of CC-930, an orally active anti-fibrotic JNK inhibitor” (Bioorg Med Chem Lett, 2012)
